Test results: ChEMBL document CHEMBL1165995, “Anti-ischemia steroidal saponins from the seeds of Allium fistulosum” (2010)

Key:
Format in all cases: functional
Conditions in all cases: Homo sapiens, read-out: Activity
HUVEC [1] = experiment: Antiischemic activity against hypoxia/reoxygenation-induced cell injury in HUVEC assessed as cell viability at 5 uM by MTT assay
In short: (§1)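 HUVEC given hypoxia/reoxygenation (H/R) injury and treated with saponin at one of six dose groups (0.5, 1, 5, 10, 50, 100 µM). Viability was read by MTT assay, with untreated control cells and H/R-only cells as references. Values are mean ± SEM of three independent experiments, and significance was tested against the H/R group.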

HUVEC [2] = experiment: Antiischemic activity against hypoxia/reoxygenation-induced cell injury in HUVEC assessed as cell viability at 10 uM by MTT assay; in short: as §1
HUVEC [3] = experiment: Antiischemic activity against hypoxia/reoxygenation-induced cell injury in HUVEC assessed as cell viability at 50 uM by MTT assay; in short: as §1
HUVEC [4] = experiment: Antiischemic activity against hypoxia/reoxygenation-induced cell injury in HUVEC assessed as cell viability at 100 uM by MTT assay; in short: as §1
HUVEC [5] = experiment: Antiischemic activity against hypoxia/reoxygenation-induced cell injury in HUVEC assessed as cell viability at 0.5 uM by MTT assay; in short: as §1
HUVEC [6] = experiment: Antiischemic activity against hypoxia/reoxygenation-induced cell injury in HUVEC assessed as cell viability at 1 uM by MTT assay; in short: as §1

Compound	viability at 5 µM (HUVEC [1])	viability at 10 µM (HUVEC [2])	viability at 50 µM (HUVEC [3])	viability at 100 µM (HUVEC [4])	viability at 0.5 µM (HUVEC [5])	viability at 1 µM (HUVEC [6])
C[C@@H](CC[C@@]1(O)O[C@H]2C[C@H]3[C@@H]4CC=C5C[C@@H](O[C@@H]6O[C@H](CO)[C@@H](O[C@@H]7O[C@@H](C)[C@H](O)[C@@H](O)[C@H]7O)[C@H](O)[C@H]6O[C@@H]6O[C@@H](C)[C@H](O)[C@@H](O)[C@H]6O)CC[C@]5(C)[C@H]4CC[C@]3(C)[C@H]2[C@@H]1C)CO[C@@H]1O[C@H](CO)[C@@H](O)[C@H](O)[C@H]1O	69.4%	72.1%	74.3%	68.6%	60.7%	63.5%
C[C@@H](CC[C@@]1(O)O[C@H]2C[C@H]3[C@@H]4CC=C5C[C@@H](O[C@@H]6O[C@H](CO)[C@@H](O[C@@H]7O[C@@H](C)[C@H](O[C@@H]8O[C@@H](C)[C@H](O)[C@@H](O)[C@H]8O)[C@@H](O)[C@H]7O)[C@H](O)[C@H]6O[C@@H]6O[C@@H](C)[C@H](O)[C@@H](O)[C@H]6O)CC[C@]5(C)[C@H]4CC[C@]3(C)[C@H]2[C@@H]1C)CO[C@@H]1O[C@H](CO)[C@@H](O)[C@H](O)[C@H]1O	69.5%	73.3%	73.6%	62.8%	64%	65.2%
CC1=C(CC[C@H](C)CO[C@@H]2O[C@H](CO)[C@@H](O)[C@H](O)[C@H]2O)O[C@H]2C[C@H]3[C@@H]4CC=C5C[C@@H](O[C@@H]6O[C@H](CO)[C@@H](O[C@@H]7O[C@@H](C)[C@H](O)[C@@H](O)[C@H]7O)[C@H](O)[C@H]6O[C@@H]6O[C@@H](C)[C@H](O)[C@@H](O)[C@H]6O)C(=O)C[C@]5(C)[C@H]4CC[C@]3(C)[C@@H]12 [FISTULOSAPONIN A]	80.1%	82.7%	86.3%	78.2%	59.5%	76.3%
C[C@@H](CC[C@@]1(O)O[C@H]2C[C@H]3[C@@H]4CC=C5C[C@@H](O[C@@H]6O[C@H](CO)[C@@H](O[C@@H]7O[C@@H](C)[C@H](O)[C@@H](O)[C@H]7O)[C@H](O)[C@H]6O[C@@H]6O[C@@H](C)[C@H](O)[C@@H](O)[C@H]6O)C(=O)C[C@]5(C)[C@H]4CC[C@]3(C)[C@H]2[C@@H]1C)CO[C@@H]1O[C@H](CO)[C@@H](O)[C@H](O)[C@H]1O [FISTULOSAPONIN B]	77.2%	79.4%	82.1%	74.8%	65.7%	71.8%
C[C@@H](CC[C@@]1(O)O[C@H]2C[C@H]3[C@@H]4CC=C5C[C@@H](O[C@@H]6O[C@H](CO)[C@@H](O)[C@H](O)[C@H]6O[C@@H]6O[C@@H](C)[C@H](O[C@@H]7O[C@@H](C)[C@H](O)[C@@H](O)[C@H]7O)[C@@H](O)[C@H]6O)C(=O)C[C@]5(C)[C@H]4CC[C@]3(C)[C@H]2[C@@H]1C)CO[C@@H]1O[C@H](CO)[C@@H](O)[C@H](O)[C@H]1O [FISTULOSAPONIN C]	79.7%	81.2%	84.6%	69.5%	71.7%	74.8%
C[C@@H](CC[C@@]1(O)O[C@H]2C[C@H]3[C@@H]4CC=C5C[C@@H](O[C@@H]6O[C@H](CO)[C@@H](O)[C@H](O)[C@H]6O[C@@H]6O[C@H](CO)[C@@H](O)[C@H](O)[C@H]6O[C@@H]6O[C@H](CO)[C@@H](O)[C@H](O)[C@H]6O)C(=O)C[C@]5(C)[C@H]4CC[C@]3(C)[C@H]2[C@@H]1C)CO[C@@H]1O[C@H](CO)[C@@H](O)[C@H](O)[C@H]1O [FISTULOSAPONIN D]	78.2%	79.8%	82.4%	75.6%	68.9%	72.6%
CC1=C(CC[C@H](C)CO[C@@H]2O[C@H](CO)[C@@H](O)[C@H](O)[C@H]2O)O[C@H]2C[C@H]3[C@@H]4CC=C5C[C@@H](O[C@@H]6O[C@H](CO)[C@@H](O)[C@H](O)[C@H]6O[C@@H]6O[C@H](CO)[C@@H](O)[C@H](O)[C@H]6O[C@@H]6O[C@H](CO)[C@@H](O)[C@H](O)[C@H]6O)[C@H](O)C[C@]5(C)[C@H]4CC[C@]3(C)[C@@H]12 [FISTULOSAPONIN E]	70.2%	77.9%	75.4%	68%	60.9%	64.3%
C[C@@H](CC[C@@]1(O)O[C@H]2C[C@H]3[C@@H]4CC=C5C[C@@H](O[C@@H]6O[C@H](CO)[C@@H](O)[C@H](O)[C@H]6O[C@@H]6O[C@H](CO)[C@@H](O)[C@H](O)[C@H]6O[C@@H]6O[C@H](CO)[C@@H](O)[C@H](O)[C@H]6O)[C@H](O)C[C@]5(C)[C@H]4CC[C@]3(C)[C@H]2[C@@H]1C)CO[C@@H]1O[C@H](CO)[C@@H](O)[C@H](O)[C@H]1O [FISTULOSAPONIN F]	74.1%	75.5%	77.4%	71.2%	62.3%	68.3%
C[C@@H](CC[C@@]1(O)O[C@H]2C[C@H]3[C@@H]4CC=C5C[C@@H](O[C@@H]6O[C@H](CO)[C@@H](O)[C@H](O[C@@H]7O[C@H](CO)[C@@H](O)[C@H](O)[C@H]7O)[C@H]6O[C@@H]6O[C@@H](C)[C@H](O)[C@@H](O)[C@H]6O)CC[C@]5(C)[C@H]4CC[C@]3(C)[C@H]2[C@@H]1C)CO[C@@H]1O[C@H](CO)[C@@H](O)[C@H](O)[C@H]1O [PROTOGRACILLIN]	75.2%	77.9%	78.2%	68%	60.9%	69.5%
